Results: ChEMBL document CHEMBL3576822 (J Med Chem, 2015)
Blank lines part the entries; values can stand above or below the compound they belong to. Non-standard residues stand in square brackets, D forms with d. Residues, ends and D or L forms follow the SMILES beside them. ξ: configuration not given here. ξDap = NCC(N)C(=O)O

Experiments:
[1] = molecular target: T1, Growth hormone secretagogue receptor type 1 (Homo sapiens, UniProt Q92847); test: Inverse agonist activity at human GHSR1a receptor expressed in COS-7 cells assessed as inositol phosphate accumulation after 2 hrs by anion exchange chromatography relative to control; format: functional, cell-based
T1 sequence (Q92847 whole entry): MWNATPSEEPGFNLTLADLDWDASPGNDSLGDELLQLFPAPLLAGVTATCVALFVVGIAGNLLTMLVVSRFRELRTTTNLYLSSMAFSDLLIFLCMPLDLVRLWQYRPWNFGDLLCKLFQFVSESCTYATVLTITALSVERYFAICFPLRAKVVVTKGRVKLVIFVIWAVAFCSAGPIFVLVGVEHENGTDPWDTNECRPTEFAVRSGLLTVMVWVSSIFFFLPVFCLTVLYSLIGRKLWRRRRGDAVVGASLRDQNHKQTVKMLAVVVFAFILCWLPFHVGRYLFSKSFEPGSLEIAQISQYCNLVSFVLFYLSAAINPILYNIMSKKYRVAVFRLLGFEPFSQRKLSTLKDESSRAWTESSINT

[2] = molecular target: T1, Growth hormone secretagogue receptor type 1; test: Inverse agonist activity at human GHSR1a receptor expressed in COS-7 cells assessed as inositol phosphate accumulation after 2 hrs by anion exchange chromatography; format: functional, cell-based
[3] = molecular target: T2, Neuropeptide Y receptor type 2 (Homo sapiens) (UniProt P49146); test: Agonist activity at human neuropeptide Y Y2 receptor expressed in COS-7 cells cotransfected with chimeric Gi/q protein assessed as inositol phosphate accumulation after 2 hrs by anion exchange chromatography relative to control; format: functional, cell-based
T2 sequence (whole entry): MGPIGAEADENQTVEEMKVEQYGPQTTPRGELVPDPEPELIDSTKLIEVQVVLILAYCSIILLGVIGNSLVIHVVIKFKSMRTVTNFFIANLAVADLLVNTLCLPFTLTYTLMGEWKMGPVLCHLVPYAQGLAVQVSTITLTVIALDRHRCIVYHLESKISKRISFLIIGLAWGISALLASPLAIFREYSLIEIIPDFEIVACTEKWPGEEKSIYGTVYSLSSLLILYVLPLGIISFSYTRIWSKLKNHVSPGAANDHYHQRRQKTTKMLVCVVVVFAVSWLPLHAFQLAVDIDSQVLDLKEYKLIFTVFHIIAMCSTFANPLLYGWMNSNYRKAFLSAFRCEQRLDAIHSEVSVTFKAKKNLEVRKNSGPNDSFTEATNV
Procedure, shortened: (§1)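 Inositol phosphate turnover in COS-7 cells stably co-expressing human Y2 receptor and chimeric Gi/q protein; concentration-response curves, responses as % of maximum Y2 activity; SEM over two biological replicates.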

[4] = molecular target: Neuropeptide Y receptor type 4 (Homo sapiens) (UniProt P50391); test: Agonist activity at human neuropeptide Y Y4 receptor expressed in COS-7 cells cotransfected with chimeric Gi/q protein assessed as inositol phosphate accumulation at 1 uM after 2 hrs by anion exchange chromatography; format: functional, cell-based
Neuropeptide Y receptor type 4 (Homo sapiens), sequence (P50391 whole entry): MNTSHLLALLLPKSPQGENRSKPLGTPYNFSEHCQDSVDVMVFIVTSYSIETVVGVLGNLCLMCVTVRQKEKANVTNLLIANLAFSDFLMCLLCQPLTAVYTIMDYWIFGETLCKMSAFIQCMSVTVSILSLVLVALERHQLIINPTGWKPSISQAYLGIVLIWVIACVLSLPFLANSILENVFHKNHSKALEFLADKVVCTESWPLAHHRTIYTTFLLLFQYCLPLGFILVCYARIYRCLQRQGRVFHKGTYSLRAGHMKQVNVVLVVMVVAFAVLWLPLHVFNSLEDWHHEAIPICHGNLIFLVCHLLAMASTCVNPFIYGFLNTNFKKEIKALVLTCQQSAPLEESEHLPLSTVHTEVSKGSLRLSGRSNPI
Procedure, shortened: (§2)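 COS-7 cells stably co-expressing the corresponding human Y receptor plus a chimeric Gi/q protein; single high concentration tested in inositol phosphate accumulation; response as % of NPY response at each receptor; SEM over two biological replicates.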

[5] = molecular target: T3, Neuropeptide Y receptor type 5 (Homo sapiens) (UniProt Q15761); test: Agonist activity at human neuropeptide Y Y5 receptor expressed in COS-7 cells cotransfected with chimeric Gi/q protein assessed as inositol phosphate accumulation at 1 uM after 2 hrs by anion exchange chromatography; format: functional, cell-based; procedure, shortened: as §2
T3 sequence (whole entry): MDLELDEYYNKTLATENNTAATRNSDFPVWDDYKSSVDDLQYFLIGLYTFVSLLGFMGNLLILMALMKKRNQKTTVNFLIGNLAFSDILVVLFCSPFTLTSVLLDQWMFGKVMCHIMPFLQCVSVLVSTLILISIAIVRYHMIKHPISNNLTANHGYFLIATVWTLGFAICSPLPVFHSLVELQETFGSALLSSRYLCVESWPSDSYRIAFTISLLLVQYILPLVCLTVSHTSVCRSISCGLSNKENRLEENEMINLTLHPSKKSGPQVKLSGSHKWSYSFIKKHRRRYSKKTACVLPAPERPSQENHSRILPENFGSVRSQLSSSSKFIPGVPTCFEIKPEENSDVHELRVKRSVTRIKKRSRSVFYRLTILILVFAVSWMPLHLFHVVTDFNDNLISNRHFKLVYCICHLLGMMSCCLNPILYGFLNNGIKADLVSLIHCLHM

[6] = molecular target: T4, Neuropeptide Y receptor type 1 (Homo sapiens) (UniProt P25929); test: Agonist activity at human neuropeptide Y Y1 receptor expressed in COS-7 cells cotransfected with chimeric Gi/q protein assessed as inositol phosphate accumulation at 1 uM after 2 hrs by anion exchange chromatography; format: functional, cell-based; procedure, shortened: as §2
T4 sequence (whole entry): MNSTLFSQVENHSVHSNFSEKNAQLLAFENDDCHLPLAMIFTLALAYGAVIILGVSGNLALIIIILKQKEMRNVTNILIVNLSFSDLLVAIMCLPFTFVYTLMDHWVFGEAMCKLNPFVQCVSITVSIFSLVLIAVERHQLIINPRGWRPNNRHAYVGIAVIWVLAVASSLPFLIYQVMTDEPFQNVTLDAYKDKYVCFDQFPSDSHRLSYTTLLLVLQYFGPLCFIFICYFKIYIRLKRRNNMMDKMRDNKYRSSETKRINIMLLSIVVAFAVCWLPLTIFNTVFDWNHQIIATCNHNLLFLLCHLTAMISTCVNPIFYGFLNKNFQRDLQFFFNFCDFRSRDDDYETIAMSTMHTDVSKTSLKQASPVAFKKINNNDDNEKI

[7] = molecular target: T5, Neuropeptide Y receptor type 2 (Homo sapiens, UniProt P49146); test: Agonist activity at human neuropeptide Y Y2 receptor expressed in COS-7 cells cotransfected with chimeric Gi/q protein assessed as inositol phosphate accumulation after 2 hrs by anion exchange chromatography; format: functional, cell-based; procedure, shortened: as §1
T5 sequence (P49146 whole entry): T2 sequence (whole entry)

[8] = molecular target: T5, Neuropeptide Y receptor type 2; test: Displacement of [125I]PYY from human neuropeptide Y Y2 receptor expressed in HEK293 cells cotransfected with eYFP fusion protein after 2 hrs by competitive receptor binding assay; format: cell-based; settings: hek293
Procedure, shortened: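 Competitive binding against 125I-PYY in HEK-293 cells stably expressing human Y2 receptor; concentration-response curves.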

[9] = molecular target: T1, Growth hormone secretagogue receptor type 1; test: Displacement of [125I]ghrelin from human eYFP-fused ghrelin receptor expressed in COS7 cells after 75 mins by competitive receptor binding assay; format: cell-based, COS-7; settings: cos-7

Efficacy [1]: 64% | EC50 [2]: 267 nM
SMILES: CC(=O)N[C@@H](CCCCNC(=O)CCCCCNC(=O)[C@H](CC(N)=O)NC(=O)[C@H](CC(C)C)NC(=O)[C@@H](Cc1c[nH]c2ccccc12)NC(=O)[C@H](Cc1ccccc1)NC(=O)[C@@H](Cc1cccc2ccccc12)NC(=O)[C@@H](N)CCCCN)C(=O)N[C@@H](CC(C)C)C(=O)N[C@@H](CCCNC(=N)N)C(=O)N[C@@H](Cc1cnc[nH]1)C(=O)N[C@@H](Cc1ccc(O)cc1)C(=O)N[C@@H](CC(C)C)C(=O)N[C@@H](CC(N)=O)C(=O)N[C@@H](CC(C)C)C(=O)N[C@@H](CC(C)C)C(=O)N[C@H](C(=O)N[C@@H](CCCNC(=N)N)C(=O)N[C@@H](CCC(N)=O)C(=O)N[C@@H](CCCNC(=N)N)C(=O)N[C@@H](Cc1ccc(O)cc1)C(N)=O)[C@@H](C)O

Efficacy [1]: 78% | Efficacy [3]: 82% | Efficacy [4]: < 25% | Efficacy [5]: 33% | Efficacy [6]: < 25%
SMILES: CC(=O)NC(CNC(=O)CCC(=O)N[C@@H](CCCCN)C(=O)N[C@@H](CCCCN)C(=O)N[C@@H](Cc1cccc2ccccc12)C(=O)N[C@@H](Cc1ccccc1)C(=O)N[C@H](Cc1c[nH]c2ccccc12)C(=O)N[C@@H](CC(C)C)C(=O)N[C@@H](CC(C)C)C(N)=O)C(=O)N[C@@H](CC(C)C)C(=O)N[C@@H](CCCNC(=N)N)C(=O)N[C@@H](Cc1cnc[nH]1)C(=O)N[C@@H](Cc1ccc(O)cc1)C(=O)N[C@@H](CC(C)C)C(=O)N[C@@H](CC(N)=O)C(=O)N[C@@H](CC(C)C)C(=O)N[C@@H](CC(C)C)C(=O)N[C@H](C(=O)N[C@@H](CCCNC(=N)N)C(=O)N[C@@H](CCC(N)=O)C(=O)N[C@@H](CCCNC(=N)N)C(=O)N[C@@H](Cc1ccc(O)cc1)C(N)=O)[C@@H](C)O (some centres undefined)

EC50 ([2]; cos-7): 110 nM | IC50 [8]: 9.7 nM | EC50 ([7]; cos-7): 2 nM | IC50 [9]: 70.4 nM
SMILES: CC(=O)N[C@@H](CNC(=O)CCC(=O)N[C@@H](CCCCN)C(=O)N[C@@H](CCCCN)C(=O)N[C@H](Cc1cccc2ccccc12)C(=O)N[C@@H](Cc1ccccc1)C(=O)N[C@H](Cc1c[nH]c2ccccc12)C(=O)N[C@@H](CC(C)C)C(=O)N[C@@H](CC(C)C)C(N)=O)C(=O)N[C@@H](CC(C)C)C(=O)N[C@@H](CCCNC(=N)N)C(=O)N[C@@H](Cc1cnc[nH]1)C(=O)N[C@@H](Cc1ccc(O)cc1)C(=O)N[C@@H](CC(C)C)C(=O)N[C@@H](CC(N)=O)C(=O)N[C@@H](CC(C)C)C(=O)N[C@@H](CC(C)C)C(=O)N[C@H](C(=O)N[C@@H](CCCNC(=N)N)C(=O)N[C@@H](CCC(N)=O)C(=O)N[C@@H](CCCNC(=N)N)C(=O)N[C@@H](Cc1ccc(O)cc1)C(N)=O)[C@@H](C)O

EC50 [2]: > 1000 nM | Efficacy [3]: 68% | EC50 [7]: 0.5 nM
SMILES: CC(=O)N[C@@H](CCCCN)C(=O)N[C@@H](CC(C)C)C(=O)N[C@@H](CCCNC(=N)N)C(=O)N[C@@H](Cc1cnc[nH]1)C(=O)N[C@@H](Cc1ccc(O)cc1)C(=O)N[C@@H](CC(C)C)C(=O)N[C@@H](CC(N)=O)C(=O)N[C@@H](CC(C)C)C(=O)N[C@@H](CC(C)C)C(=O)N[C@H](C(=O)N[C@@H](CCCNC(=N)N)C(=O)N[C@@H](CCC(N)=O)C(=O)N[C@@H](CCCNC(=N)N)C(=O)N[C@@H](Cc1ccc(O)cc1)C(N)=O)[C@@H](C)O (Ac-KLRHYLNLLTRQRY-NH2)

Efficacy [3]: 77% | EC50 [7]: 0.4 nM
SMILES: CC(=O)NC(CN)C(=O)N[C@@H](CC(C)C)C(=O)N[C@@H](CCCNC(=N)N)C(=O)N[C@@H](Cc1cnc[nH]1)C(=O)N[C@@H](Cc1ccc(O)cc1)C(=O)N[C@@H](CC(C)C)C(=O)N[C@@H](CC(N)=O)C(=O)N[C@@H](CC(C)C)C(=O)N[C@@H](CC(C)C)C(=O)N[C@H](C(=O)N[C@@H](CCCNC(=N)N)C(=O)N[C@@H](CCC(N)=O)C(=O)N[C@@H](CCCNC(=N)N)C(=O)N[C@@H](Cc1ccc(O)cc1)C(N)=O)[C@@H](C)O (some centres undefined) (Ac-[ξDap]LRHYLNLLTRQRY-NH2)

Efficacy [1]: 74% | EC50 [2]: 331 nM
SMILES: CC(=O)N[C@@H](CCCCNC(=O)CCNC(=O)[C@H](CC(N)=O)NC(=O)[C@H](CC(C)C)NC(=O)[C@@H](Cc1c[nH]c2ccccc12)NC(=O)[C@H](Cc1ccccc1)NC(=O)[C@@H](Cc1cccc2ccccc12)NC(=O)[C@@H](N)CCCCN)C(=O)N[C@@H](CC(C)C)C(=O)N[C@@H](CCCNC(=N)N)C(=O)N[C@@H](Cc1cnc[nH]1)C(=O)N[C@@H](Cc1ccc(O)cc1)C(=O)N[C@@H](CC(C)C)C(=O)N[C@@H](CC(N)=O)C(=O)N[C@@H](CC(C)C)C(=O)N[C@@H](CC(C)C)C(=O)N[C@H](C(=O)N[C@@H](CCCNC(=N)N)C(=O)N[C@@H](CCC(N)=O)C(=O)N[C@@H](CCCNC(=N)N)C(=O)N[C@@H](Cc1ccc(O)cc1)C(N)=O)[C@@H](C)O

The remaining lines, values behind:

SMILES: CC(C)C[C@H](NC(=O)[C@H](CC(C)C)NC(=O)[C@@H](Cc1c[nH]c2ccccc12)NC(=O)[C@H](Cc1ccccc1)NC(=O)[C@@H](Cc1cccc2ccccc12)NC(=O)[C@H](CCCCN)NC(=O)[C@H](CCCCN)NC(=O)CCC(=O)O)C(N)=O
EC50 ([2]; cos-7): 60.2 nM | EC50 ([7]; cos-7): > 1000 nM

SMILES: CC(C)C[C@H](NC(=O)[C@@H](Cc1c[nH]c2ccccc12)NC(=O)[C@H](Cc1ccccc1)NC(=O)[C@H](Cc1cccc2ccccc12)NC(=O)[C@@H](N)CCCCN)C(=O)N[C@@H](CCC(N)=O)C(=O)O
Efficacy [1]: 92%

SMILES: CC(C)C[C@H](NC(=O)[C@H](CC(C)C)NC(=O)[C@@H](Cc1c[nH]c2ccccc12)NC(=O)[C@H](Cc1ccccc1)NC(=O)[C@H](Cc1cccc2ccccc12)NC(=O)[C@H](CCCCN)NC(=O)[C@H](CCCCN)NC(=O)CCC(=O)O)C(N)=O
Efficacy [1]: 84%

SMILES: CC(C)C[C@H](NC(=O)[C@@H](Cc1c[nH]c2ccccc12)NC(=O)[C@H](Cc1ccccc1)NC(=O)[C@@H](Cc1cccc2ccccc12)NC(=O)[C@@H](N)CCCCN)C(=O)N[C@@H](CC(N)=O)C(=O)O
EC50 ([2]; cos-7): 189 nM

SMILES: CC(C)C[C@H](NC(=O)[C@@H](Cc1c[nH]c2ccccc12)NC(=O)[C@H](Cc1ccccc1)NC(=O)[C@H](Cc1cccc2ccccc12)NC(=O)[C@@H](N)CCCCN)C(=O)N[C@@H](CC(N)=O)C(=O)O
Efficacy [1]: 86%

SMILES: CC(C)C[C@H](NC(=O)[C@H](CC(C)C)NC(=O)[C@@H](Cc1c[nH]c2ccccc12)NC(=O)[C@H](Cc1ccccc1)NC(=O)[C@@H](Cc1cccc2ccccc12)NC(=O)[C@H](CCCCN)NC(=O)CCC(=O)O)C(N)=O
EC50 ([2]; cos-7): 29 nM | EC50 ([7]; cos-7): > 1000 nM

SMILES: CC(C)C[C@H](NC(=O)[C@H](CC(C)C)NC(=O)[C@@H](Cc1c[nH]c2ccccc12)NC(=O)[C@H](Cc1ccccc1)NC(=O)[C@H](Cc1cccc2ccccc12)NC(=O)[C@H](CCCCN)NC(=O)CCC(=O)O)C(N)=O
Efficacy [1]: 88%

SMILES: CC(C)C[C@H](NC(=O)[C@@H](Cc1c[nH]c2ccccc12)NC(=O)[C@H](Cc1ccccc1)NC(=O)[C@@H](Cc1cccc2ccccc12)NC(=O)[C@@H](N)CCCCN)C(=O)N[C@@H](CCC(N)=O)C(=O)O
EC50 ([2]; cos-7): 70.2 nM | EC50 ([7]; cos-7): > 1000 nM
